Data as given in PubChem BioAssay AID588702 (Broad Institute, 2011).
Active and inactive are the calls of the source.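 The calls were made as follows: active = marked loss of luminescence, read as toxicity to breast epithelial cells carrying a control GFP hairpin; inactive = the rest.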

Tested on: not listed separately
Assay: HMLE_shGFP viability loss – cell-based, CellTiter-Glo luminescence, dry powder samples, counter-screen for breast cancer stem cell project, dose response (AID 588702)
Settings: HMLE_shGFP viability, CellTiter-Glo luminescence, 72 h
How it was run: (§1)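 Test system – HMLE mammary epithelial cells expressing shGFP, toxicity counterscreen line · Amount – 1000 HMLE_shGFP cells per well · Doses – compound delivered to wells by pin transfer · Incubation – 24 h attachment, 72 h compound exposure · Signal – CellTiter-Glo luminescence · Control set – DMSO-only wells · Medium – serum-free screening medium for cell seeding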

With `O=C(COc1c(Cl)cc(Cl)cc1Cl)N/N=C/c1ccc[nH]1` the outcome was “inactive”.
With `O=C(COc1ccc(Cl)cc1Cl)N/N=C/c1cnc[nH]1` the outcome was “inactive”.

Tested on: HMLE_shGFP viability, CellTiter-Glo luminescence, 72 h
Assay: as above
Settings: not given
How it was run: as §1

Point of comparison: `O=C(N/N=C/c1ccc[nH]1)c1cc2ccccc2o1`, AC50 378 µM. Against it:
- CC(C)(C)c1ccc2c(c1)OC(C(=O)N/N=C/c1ccc[nH]1)CO2 (configuration not stated) — 18-fold lower, 21.1 µM
- O=C(COc1ccc(Cl)cc1Cl)N/N=C/c1ccc[nH]1 — 7.4-fold lower, 51.4 µM
- O=C(COc1cc(Cl)ccc1Cl)N/N=C/c1ccc[nH]1 — 33-fold lower, 11.4 µM
- Cc1cc(Cl)ccc1OCC(=O)N/N=C/c1ccc[nH]1 — 13-fold lower, 29.9 µM
